Reference: ChEMBL document CHEMBL5634116, “Strategies for developing retinoic acid receptor alpha-selective antagonists as novel agents for male contraception” (Eur J Med Chem, 2023)
Activity calls are given as the source filed them. No cut-off for these calls is given here.

Columns and labels:
[1] = molecular target: T1, Retinoic acid receptor beta (Homo sapiens, UniProt P10826); assay: Antagonist activity at recombinant human RAR-beta expressed in mammalian cells in presence of ATRA by luciferase reporter gene based transactivation assay; format: cell-based
T1 sequence (P10826 whole entry): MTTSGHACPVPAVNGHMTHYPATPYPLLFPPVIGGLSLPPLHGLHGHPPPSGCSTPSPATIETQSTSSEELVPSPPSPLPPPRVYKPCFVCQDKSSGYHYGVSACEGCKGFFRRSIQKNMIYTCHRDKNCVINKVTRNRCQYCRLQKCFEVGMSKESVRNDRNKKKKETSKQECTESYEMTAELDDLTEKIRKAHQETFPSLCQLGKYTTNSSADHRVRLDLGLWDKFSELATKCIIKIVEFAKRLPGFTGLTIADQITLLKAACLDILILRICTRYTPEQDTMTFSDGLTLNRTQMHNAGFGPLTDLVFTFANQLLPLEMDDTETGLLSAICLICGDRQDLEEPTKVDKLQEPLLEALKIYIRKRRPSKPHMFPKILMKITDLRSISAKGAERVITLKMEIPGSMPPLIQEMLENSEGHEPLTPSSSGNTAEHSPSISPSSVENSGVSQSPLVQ

Mus musculus [2] = assay: Effect on spermatogenesis in CD-1 mouse assessed as sperm count at 10 mg/kg/day, po for 2 weeks measured on day 1 post-cessation of drug treatment by hemocytometry (reference value: 41.80 +/- 7.92 x 10^6No_unit); format: functional; details: time 15 day
Mus musculus [3] = assay: Effect on spermatogenesis in CD-1 mouse assessed as abnormal epididymal sperm morphology at 5 mg/kg/day, po for 7 days measured after 4 weeks post-cessation of drug treatment by hematoxylin counter-staining based analysis; format: functional, organism-based; details: time 5.0 weeks
Mus musculus [4] = assay: Effect on fertility in CD-1 mouse assessed as size of embryonic litters formed post-cessation of drug treatment at 5 mg/kg/day, po for 7 days followed by drug cessation and initiation of mating for 2 weeks; format: functional; details: time 3 weeks
[5] = Partition coefficient, logD of compound in 1-octanol/PBS at pH 7.4; format: physicochemical; details: octanol/water
Summary of the method: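 Distribution between 1-octanol and PBS at pH 7.4; log D reported.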

[6] = molecular target: T1, Retinoic acid receptor beta; assay: Agonist activity at recombinant human RAR-beta expressed in mammalian cells by luciferase reporter gene based transactivation assay; format: cell-based
Summary of the method: (§1)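 Human RAR-subtype luciferase reporter cells (RARE-driven). Compounds in DMSO (final 0.4%) tested as 8-point dose response in triplicate. Incubated overnight at 37 °C in 5% CO2, then detection reagent 30 min at r.t. and luminescence measured. EC50 by four-parameter logistic fit, mean ± SEM from geometric mean of log EC50 across independent experiments.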

[7] = molecular target: T2, Retinoic acid receptor gamma (Homo sapiens, UniProt P13631); assay: Agonist activity at recombinant human RAR-gamma expressed in mammalian cells by luciferase reporter gene based transactivation assay; format: cell-based; summary of the method: as §1
T2 sequence (P13631 whole entry): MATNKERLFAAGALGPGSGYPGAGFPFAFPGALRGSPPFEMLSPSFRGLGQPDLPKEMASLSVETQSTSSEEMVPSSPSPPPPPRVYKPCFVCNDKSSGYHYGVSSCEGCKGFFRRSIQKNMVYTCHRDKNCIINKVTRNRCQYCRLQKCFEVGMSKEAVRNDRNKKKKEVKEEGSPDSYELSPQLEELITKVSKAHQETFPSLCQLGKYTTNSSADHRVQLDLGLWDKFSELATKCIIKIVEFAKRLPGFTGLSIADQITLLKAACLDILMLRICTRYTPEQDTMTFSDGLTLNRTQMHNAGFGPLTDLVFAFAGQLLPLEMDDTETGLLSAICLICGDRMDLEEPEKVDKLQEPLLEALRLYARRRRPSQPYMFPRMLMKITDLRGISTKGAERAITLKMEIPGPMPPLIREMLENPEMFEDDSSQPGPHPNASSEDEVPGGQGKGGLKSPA

IC50 [1]: > 3300 nM
logD [5]: 3.35
EC50 [6]: 75 nM
EC50 [7]: 520 nM
SMILES: Cc1ccc(C2=CC(C)(C)Oc3ccc(C(=O)Nc4ccc(C(=O)O)cc4)cc32)cc1
Activity (Mus musculus [2]): 37.2 10^6No_unit
Activity (Mus musculus [3]): inactive
Activity (Mus musculus [4]): 12.15
